Screening data: PubChem BioAssay, several laboratories
Compounds with a hit are over-represented: about 1.3% of the library has one in this group of screens.
core dimer inh: inhibitors of HCV core protein dimerization, primary screen, biochemical, TR-FRET, high-throughput | AID 1899, 2009 | TR-FRET GST/Flag-core106 dimerization, 1536-well | inhibition, % at 5 µM | 300,000 compounds, 0.33% hits;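 active = inhibition above the mean of all tested compounds plus 3 SD, set per screening campaign, cut at about 45% in these data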
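System: GST/Flag-tagged HCV core106 proteins. Incubation: compound-protein-antibody incubation 4 h at 22.5 °C. Technique: HTRF with 340 nm excitation, 617/671 nm emission. Medium: KF-containing HEPES buffer, pH 7.45, DTT, CHAPS, BSA. Read-out: inhibition (%) from 671 over 617 nm ratio. Also added: Eu(K)-anti-GST 90 ng/mL plus XL665-anti-Flag 1 µg/mL.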
HCV NS3 hel inh: inhibitors of HCV NS3 helicase, primary screen, biochemical, Cy5 molecular beacon fluorescence; Hepatitis C virus NS3 helicase; NS3 helicase DNA unwinding; inhibition, % at 10.9 µM; 290,000 compounds, 0.56% hits; AID 1800, 2009;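 active = inhibition above the mean of all tested compounds plus 3 SD, set per campaign, cut at about 35% in these data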;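 note: 0% = DMSO wells and 100% = thioflavine S control wells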
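Assay system – hepatitis C virus NS3 helicase domain fragment enzyme · Buffer or medium – MOPS pH 6.5, MgCl2, DTT, Tween20, BSA · Reagent – Cy5/quencher beacon DNA duplex and ATP to start · Compound – single 10.9 µM dose · Timing – 1 h at 25 °C · Technique – Cy5 beacon fluorescence read at start and 1 h · Measure – % inhibition of unwinding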
Hep lipid drop: inhibitors of hepatocyte lipid droplet formation, primary screen, imaging, high-throughput imaging, BODIPY stain | inhibition, % at 6.5 µM | 240,000 compounds, 0.4% hits | AML12 mouse hepatocytes, oleate lipid droplets;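 active = lipid droplet intensity inhibited by at least 50%, with more than 500 cells counted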
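Material – mouse AML12 hepatocyte cell line, fixed after treatment · Compound dosing – one dose, 6.5 µM compound · Times – compound with oleate, overnight · Measured by – Image-based BODIPY and DAPI two-channel analysis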
Tb MetRS inh: T. brucei MetRS inhibitors, primary screen, biochemical, luminescence | purified T. brucei MetRS, ATP depletion, Kinase-Glo luminescence | 360,000 compounds, 0.4% hits | inhibition, % at 11.9 µM | methionyl-tRNA synthetase (Trypanosoma brucei brucei);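 active = inhibition above a per-plate cutoff of the control wells' mean inhibition plus 3 SD, cut at about 5.5% in these data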;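 note: 0% = DMSO wells median and 100% = median of wells with control inhibitor compound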
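Assay system: T. brucei methionyl-tRNA synthetase, purified | Medium: HEPES buffer with MgCl2, KCl, DTT, spermine, BSA, pyrophosphatase | Compound: 11.9 µM single point | Incubation: 15 min enzyme-compound preincubation, 2 h reaction, 10 min detection, 25 °C | Measured by: Kinase-Glo luciferase luminescence reporting remaining unconsumed ATP | Measure: % inhibition normalized to control-well medians | Replication: Singlicate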
TbMetRS confirm: T. brucei MetRS inhibitors, confirmation, biochemical, luminescence; shares compounds with Tb MetRS inh; T. brucei MetRS enzyme, luminescence (ATP depletion); inhibition, % at 11.9 µM; 1,400 compounds, 93% hits; AID 624412, 2012; in the data active = inhibition above about 7%
Jurkat cytotox: Jurkat T cell cytotoxicity, cytotoxicity control for T. brucei MetRS inhibitor project, luminescence, high throughput | shares compounds with Tb MetRS inh | Jurkat cells viability, ATP luminescence | AID 624413, 2012 | inhibition, % at 8.3 µM | 1,400 compounds, 12% hits; in the data active = inhibition above about 15%;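 note: 0% = vehicle and 100% = reference inhibitor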
Tb MetRS inh FP: T. brucei MetRS inhibitors, orthogonal assay for T. brucei MetRS inhibitor project, biochemical, fluorescence polarization. shares compounds with Tb MetRS inh. purified T. brucei MetRS. inhibition, % at 11.9 µM. 1,400 compounds, 44% hits. AID 651607, 2012; in the data active = inhibition above about 17%;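 note: 0% = vehicle wells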
An asterisk follows results filed as active; . = not tested or not shown.

SMILES	core dimer inh	HCV NS3 hel inh	Hep lipid drop	Tb MetRS inh	TbMetRS confirm	Jurkat cytotox	Tb MetRS inh FP
CCOC(=O)C1(C)CCN1C(=O)c1ccc(OC)c(C(F)(F)F)c1 (stereo not drawn)	.	.	.	0	.	.	.
CCOc1cc(CN2CCC(CO)(Cc3cccc(C(F)(F)F)c3)CC2)ccc1OC	1	-27	-45	-1	.	.	.
CC(C)COC(=O)Nc1nnc(Cc2ccccc2)s1	8	9	3	10*	3	5	4
COc1ccc(C)cc1S(=O)(=O)N(CC(=O)Nc1cccc([N+](=O)[O-])c1)c1cc(C)cc(C)c1	24	-5	-26	0	.	.	.
O=C(CN1CCN(Cc2ccc3c(c2)OCO3)CC1)c1c[nH]c2ccccc12	-7	-12	.	14*	27*	-3	9
COc1ccc2c(c1)sc(=NC(=O)CS(=O)(=O)c1ccc(F)cc1)n2C	1	.	.	0	.	.	.
NC(=O)c1sc2nc(-c3ccccc3)ccc2c1N	-9	2	4	-1	.	.	.
O=C(CSc1nnc(-c2ccccc2)c(-c2ccccc2)n1)NCc1ccco1	15	11	-1	-1	.	.	.
O=C(CSc1nnc2c(n1)[nH]c1ccccc12)NCc1ccco1	6	1	1	8.3*	14*	9	7
Cc1cc(C)nc(NS(=O)(=O)c2ccc(NC(=O)Nc3ccccc3F)cc2)n1	-2	4	-1	7.3*	16*	-8	2
COc1cc(NC(=O)CCN2CC(C)OC(C)C2)cc(OC)c1 (stereo not drawn)	-14	22	.	5.8*	0	2	3
CCNC(=O)C[C@@H]1CC[C@H]2[C@@H](COC[C@H](O)CN2C(=O)C2CC2)O1	.	.	.	0	.	.	.
Cc1cc(C)cc(NC(=O)CCCSc2nc3ccccc3[nH]2)c1	-1	-4	8	11*	22*	-4	10
CCCS(=O)(=O)NC(=O)C1(C)CCCN(C(=O)C(C)(C)Oc2ccc(Cl)cc2)C1 (stereo not drawn)	.	.	.	0	.	.	.
COc1cc2c(C#Cc3cccnc3)c(-c3ccsc3)oc(=O)c2cc1OC	.	.	.	0	.	.	.
CC(C)OC(=O)/C=C1\C[C@@H](c2ccccc2C(F)(F)F)O[C@@H](c2ccccc2C(F)(F)F)O1	.	.	.	0	.	.	.
CC1=CC2=NC(=O)/C(=C\c3cc(C)n(-c4cccc(Cl)c4)c3C)C(=N)N2O1	17	5	-24	-2	.	.	.
CSc1ccc(/C=C/C(=O)OCC(=O)NC2CCCCCC2)cc1	.	.	.	0	.	.	.
O=C(COc1ccc(Cl)cc1Cl)N/N=C/CCc1ccccc1	-1	2	.	0	.	.	.
CCNC(=O)c1c(NC(=O)c2cc(-c3cc(C)cc(C)c3O)n[nH]2)sc2c1CCCC2	.	.	.	0	.	.	.
CN1CCN(C(=O)c2ccc(COc3ccc(Cl)cc3Cl)cc2)CC1	-1	-33	-4	9.9*	19*	8	2
COc1ccc(-c2cc(C(=O)O)c3ccccc3n2)c(OC)c1	-4	1	2	-1	.	.	.
O=S(=O)(c1ccc2nc(SCc3ccc(Cl)cc3)[nH]c2c1)N1CCOCC1	0	-9	3	12*	18*	0	19*
O=C(C/C=N\OCc1ccc([N+](=O)[O-])cc1)Nc1ccc(Br)cc1	2	-9	3	83*	101*	-1	91*
O=[N+]([O-])c1ccc2nc(SCc3cn4ccccc4n3)[nH]c2c1	4	4	-2	17*	35*	-3	21*
SMILES	core dimer inh	HCV NS3 hel inh	Hep lipid drop	Tb MetRS inh	TbMetRS confirm	Jurkat cytotox	Tb MetRS inh FP
O=C(NC(Cc1c[nH]c2ccccc12)C(=O)O)c1ccc(F)cc1 (stereo not drawn)	-5	5	5	0	.	.	.
O=c1[nH]c(CSc2ncc(C(F)(F)F)cc2Cl)nc2ccccc12	7	0	-4	53*	77*	11	54*
CCOC(=O)N1CCN(C(=O)C[C@@H]2C[C@@]3(C(=O)OC)CC(C)(C)CC=C3N(CCc3ccc(OC)c(OC)c3)C2=O)CC1	.	.	.	-1	.	.	.
CCCc1c(NC(=O)Nc2ccc(F)cc2)cnn1-c1ccccc1	-4	13	-11	7.1*	17*	-7	8
O=C(Cn1c(CC(=O)N2CCOCC2)nc2ccccc21)Nc1ccc2c(c1)OC(F)(F)O2	-6	4	.	25*	41*	9	20*
O=Cc1ccc(-c2ccc([N+](=O)[O-])cc2Cl)o1	.	16	18	6.5*	12*	-4	7
CCc1cc(-c2cnnn2Cc2ccccc2)ccc1-c1cn(CC(C)C)nn1	.	.	.	1	.	.	.
COc1ccc(NC(=O)CN2C(=O)NC(c3ccccc3)(c3ccccc3)C2=O)cc1	-6	-19	-6	0	.	.	.
CCCCn1c(SCC(=O)c2ccc(O)c(O)c2)nc2ccsc2c1=O	8	2	17	0	.	.	.
O=C(NCc1nc2ccccc2[nH]1)c1ccc([N+](=O)[O-])cc1	-1	-6	7	52*	75*	2	40*
COc1ccc(CCC2=NCCN2C(CC(C)C)c2nc3ccccc3[nH]2)cc1 (stereo not drawn)	.	.	.	12*	20*	7	5
Cc1cc(C)cc(N=Cc2c(O)c3ccccc3oc2=O)c1	4	12	10	0	.	.	.
Cc1ccc(CNC(=O)c2ccc(N3CCC4(CC3)CC(c3ccccc3)=NO4)c(NC(=O)c3ccccc3)c2)cc1	20	.	.	0	.	.	.
COC(=O)C(Cc1cnc(Cl)s1)(C(=O)OC)c1ccc([N+](=O)[O-])cc1[N+](=O)[O-]	13	5	-2	0	.	.	.
O=C(NCc1ccc2c(c1)OCO2)c1ccc(Br)cc1	0	8	13	0	.	.	.
Cc1ccc(NC(=O)/C=N/OCC(=O)NCc2ccccc2Cl)cc1	-2	-9	-12	16*	29*	-11	12
CC1=C(C(=O)N(C(C)C)C(C)C)CC(CC(=O)NCCc2ccccn2)C(=O)N1Cc1ccccc1 (stereo not drawn)	.	.	.	-1	.	.	.
O=C(CCCOc1ccc(Cl)cc1Cl)N/N=C/c1ccco1	4	-9	6	17*	52*	5	57*
Clc1ccc(OCc2nnc3n2CCCCC3)c(Cl)c1	0	-7	0	16*	36*	0	18*
O=C(Nc1ccc(Cl)cc1)N(Cc1nc2ccccc2c(=O)[nH]1)Cc1cccs1	6	9	-13	9.8*	38*	3	19*
CCOC(=O)[C@]12CCCC=C1N(Cc1cccc3ccccc13)C(=O)[C@H](CC(=O)NCC1CCCCC1)C2	.	.	.	-1	.	.	.
O=C(NCc1nc2ccccc2[nH]1)c1ccc(S(=O)(=O)N2CCOCC2)cc1	0	4	.	12*	21*	1	3
